# From ChEMBL document CHEMBL1125136, “Quinolone antibacterial agents substituted at the 7-position with spiroamines. Synthesis and structure-activity relationships” (1990)
# Tested on: Klebsiella pneumoniae
# Experiment: Evaluated for minimum inhibitory concentration against gram-negative bacteria Klebsiella pneumoniae MGH-2
# Format: functional
# Conditions: not given
# Summary of the method: (§1)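 Broth microdilution MIC by standard technique. Values come from duplicate experiments and are stated as accurate to ±50%.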
row,SMILES,MIC [µg/mL]
1,CCn1cc(C(=O)O)c(=O)c2c(F)c(F)c(N3CCC4(CCN(C)C4)C3)c(F)c21 (centres undefined),1.6
2,CCn1cc(C(=O)O)c(=O)c2cc(F)c(N3CCC(N)C3)c(F)c21 (centres undefined),0.2
3,O=C(O)c1cn(C2CC2)c2c(F)c(N3CCC4(CCCN4)C3)c(F)cc2c1=O (centres undefined),0.1

# Further lines, results first:
row,MIC [µg/mL],SMILES
1,25,CCn1cc(C(=O)O)c(=O)c2cc(F)c(N3CCCC4(CCCNC4)C3)nc21 (centres undefined)
2,0.2,CCN1CCC2(CCN(c3c(F)cc4c(=O)c(C(=O)O)cn(C5CC5)c4c3F)C2)C1 (centres undefined)

# Tested on: Pseudomonas aeruginosa
# Experiment: Evaluated for minimum inhibitory concentration against gram-negative bacteria Pseudomonas aeruginosa UI-18
# Format: functional
# Conditions: not given
# Summary of the method: as §1
row,SMILES,MIC [µg/mL]
1,CCn1cc(C(=O)O)c(=O)c2c(F)c(F)c(N3CCC4(CCN(C)C4)C3)c(F)c21 (centres undefined),6.3
2,CCn1cc(C(=O)O)c(=O)c2cc(F)c(N3CCC(N)C3)c(F)c21 (centres undefined),0.4
3,O=C(O)c1cn(C2CC2)c2c(F)c(N3CCC4(CCCN4)C3)c(F)cc2c1=O (centres undefined),0.2

# Further lines, results first:
row,MIC [µg/mL],SMILES
1,50,CCn1cc(C(=O)O)c(=O)c2cc(F)c(N3CCCC4(CCCNC4)C3)nc21 (centres undefined)
2,1.6,CCN1CCC2(CCN(c3c(F)cc4c(=O)c(C(=O)O)cn(C5CC5)c4c3F)C2)C1 (centres undefined)

# Tested on: Escherichia coli
# Experiment: In vivo protective dose for mouse protection assay in Escherichia coli Vogel after peroral administration
# Format: functional
# Conditions: po, read-out: PD50
# Summary of the method: (§2)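 Female Charles River CD-1 mice were given an acute, lethal, systemic infection. A single dose of compound was given at the time of challenge, by the route stated in the line, with 16 animals per dose level. The read-out is the median protective dose (PD50, mg/kg). Per the footnote, values come from 16 animals per test, with a mean variation of ±34%.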
row,SMILES,ED50 [mg/kg]
1,CCn1cc(C(=O)O)c(=O)c2c(F)c(F)c(N3CCC4(CCN(C)C4)C3)c(F)c21 (centres undefined),22
2,O=C(O)c1cn(C2CC2)c2c(F)c(N3CCC4(CCCN4)C3)c(F)cc2c1=O (centres undefined),4

# Tested on: Streptococcus pyogenes
# Experiment: Evaluated for minimum inhibitory concentration against gram-positive bacteria Streptococcus pyogenes C203
# Conditions: not given
row,SMILES,MIC [µg/mL]
1,CCn1cc(C(=O)O)c(=O)c2c(F)c(F)c(N3CCC4(CCN(C)C4)C3)c(F)c21 (centres undefined),1.6
2,CCn1cc(C(=O)O)c(=O)c2cc(F)c(N3CCC(N)C3)c(F)c21 (centres undefined),0.4
3,O=C(O)c1cn(C2CC2)c2c(F)c(N3CCC4(CCCN4)C3)c(F)cc2c1=O (centres undefined),0.4

# Other lines, results leading:
row,MIC [µg/mL],SMILES
1,50,CCn1cc(C(=O)O)c(=O)c2cc(F)c(N3CCCC4(CCCNC4)C3)nc21 (centres undefined)
2,0.2,CCN1CCC2(CCN(c3c(F)cc4c(=O)c(C(=O)O)cn(C5CC5)c4c3F)C2)C1 (centres undefined)

# Tested on: Pseudomonas
# Experiment: Evaluated for minimum inhibitory concentration against gram-negative bacteria Pseudomonas rettgeri H1771
# Format: functional
# Conditions: not given
# Summary of the method: as §1
row,SMILES,MIC [µg/mL]
1,CCn1cc(C(=O)O)c(=O)c2c(F)c(F)c(N3CCC4(CCN(C)C4)C3)c(F)c21 (centres undefined),6.3
2,CCn1cc(C(=O)O)c(=O)c2cc(F)c(N3CCC(N)C3)c(F)c21 (centres undefined),0.2
3,O=C(O)c1cn(C2CC2)c2c(F)c(N3CCC4(CCCN4)C3)c(F)cc2c1=O (centres undefined),0.8

# The next lines start with the values.
row,MIC [µg/mL],SMILES
1,100,CCn1cc(C(=O)O)c(=O)c2cc(F)c(N3CCCC4(CCCNC4)C3)nc21 (centres undefined)
2,0.4,CCN1CCC2(CCN(c3c(F)cc4c(=O)c(C(=O)O)cn(C5CC5)c4c3F)C2)C1 (centres undefined)

# Tested on: Staphylococcus aureus
# Experiment: Evaluated for minimum inhibitory concentration against […] bacteria Staphylococcus aureus H228
# Format: functional
# Conditions: not given
# Summary of the method: as §1
row,SMILES,MIC [µg/mL]
1,CCn1cc(C(=O)O)c(=O)c2c(F)c(F)c(N3CCC4(CCN(C)C4)C3)c(F)c21 (centres undefined),0.8
2,CCn1cc(C(=O)O)c(=O)c2cc(F)c(N3CCC(N)C3)c(F)c21 (centres undefined),0.4
3,O=C(O)c1cn(C2CC2)c2c(F)c(N3CCC4(CCCN4)C3)c(F)cc2c1=O (centres undefined),0.05

# The remaining lines, values ahead:
row,MIC [µg/mL],SMILES
1,6.3,CCn1cc(C(=O)O)c(=O)c2cc(F)c(N3CCCC4(CCCNC4)C3)nc21 (centres undefined)
2,0.1,CCN1CCC2(CCN(c3c(F)cc4c(=O)c(C(=O)O)cn(C5CC5)c4c3F)C2)C1 (centres undefined)

# Tested on: Enterobacter cloacae
# Experiment: Evaluated for minimum inhibitory concentration against gram-negative bacteria Enterobacter cloacae HA 2646
# Format: functional
# Conditions: not given
row,SMILES,MIC [µg/mL]
1,CCn1cc(C(=O)O)c(=O)c2c(F)c(F)c(N3CCC4(CCN(C)C4)C3)c(F)c21 (centres undefined),0.8
2,CCn1cc(C(=O)O)c(=O)c2cc(F)c(N3CCC(N)C3)c(F)c21 (centres undefined),0.1
3,O=C(O)c1cn(C2CC2)c2c(F)c(N3CCC4(CCCN4)C3)c(F)cc2c1=O (centres undefined),0.025

# Further lines, results first:
row,MIC [µg/mL],SMILES
1,25,CCn1cc(C(=O)O)c(=O)c2cc(F)c(N3CCCC4(CCCNC4)C3)nc21 (centres undefined)
2,0.2,CCN1CCC2(CCN(c3c(F)cc4c(=O)c(C(=O)O)cn(C5CC5)c4c3F)C2)C1 (centres undefined)

# Tested on: Escherichia coli
# Experiment: Evaluated for minimum inhibitory concentration against gram-negative bacteria Escherichia coli Vogel
# Format: functional
# Conditions: not given
# Summary of the method: as §1
row,SMILES,MIC [µg/mL]
1,CCn1cc(C(=O)O)c(=O)c2c(F)c(F)c(N3CCC4(CCN(C)C4)C3)c(F)c21 (centres undefined),0.8
2,CCn1cc(C(=O)O)c(=O)c2cc(F)c(N3CCC(N)C3)c(F)c21 (centres undefined),0.05
3,O=C(O)c1cn(C2CC2)c2c(F)c(N3CCC4(CCCN4)C3)c(F)cc2c1=O (centres undefined),0.025

# Next, values leading:
row,MIC [µg/mL],SMILES
1,12.5,CCn1cc(C(=O)O)c(=O)c2cc(F)c(N3CCCC4(CCCNC4)C3)nc21 (centres undefined)
2,0.1,CCN1CCC2(CCN(c3c(F)cc4c(=O)c(C(=O)O)cn(C5CC5)c4c3F)C2)C1 (centres undefined)

# Tested on: not listed separately
# Experiment: Evaluated for minimum inhibitory concentration against […] bacteria […] SV-1
# Format: functional
# Conditions: not given
# Summary of the method: as §1
row,SMILES,MIC [µg/mL]
1,CCn1cc(C(=O)O)c(=O)c2c(F)c(F)c(N3CCC4(CCN(C)C4)C3)c(F)c21 (centres undefined),0.8
2,CCn1cc(C(=O)O)c(=O)c2cc(F)c(N3CCC(N)C3)c(F)c21 (centres undefined),0.4
3,O=C(O)c1cn(C2CC2)c2c(F)c(N3CCC4(CCCN4)C3)c(F)cc2c1=O (centres undefined),0.4

# The next lines start with the values.
row,MIC [µg/mL],SMILES
1,12.5,CCn1cc(C(=O)O)c(=O)c2cc(F)c(N3CCCC4(CCCNC4)C3)nc21 (centres undefined)
2,0.2,CCN1CCC2(CCN(c3c(F)cc4c(=O)c(C(=O)O)cn(C5CC5)c4c3F)C2)C1 (centres undefined)

# Tested on: Staphylococcus aureus
# Experiment: Evaluated for minimum inhibitory concentration against […] bacteria Staphylococcus aureus UC-76
# Format: functional
# Conditions: not given
# Summary of the method: as §1
row,SMILES,MIC [µg/mL]
1,CCn1cc(C(=O)O)c(=O)c2c(F)c(F)c(N3CCC4(CCN(C)C4)C3)c(F)c21 (centres undefined),0.2
2,CCn1cc(C(=O)O)c(=O)c2cc(F)c(N3CCC(N)C3)c(F)c21 (centres undefined),0.05
3,O=C(O)c1cn(C2CC2)c2c(F)c(N3CCC4(CCCN4)C3)c(F)cc2c1=O (centres undefined),0.4

# Results, then the molecule that gave them:
row,MIC [µg/mL],SMILES
1,3.1,CCn1cc(C(=O)O)c(=O)c2cc(F)c(N3CCCC4(CCCNC4)C3)nc21 (centres undefined)
2,0.025,CCN1CCC2(CCN(c3c(F)cc4c(=O)c(C(=O)O)cn(C5CC5)c4c3F)C2)C1 (centres undefined)

# Tested on: Enterococcus faecalis
# Experiment: Evaluated for minimum inhibitory concentration against gram-positive bacteria Staphylococcus faecalis MGH-2
# Conditions: not given
row,SMILES,MIC [µg/mL]
1,CCn1cc(C(=O)O)c(=O)c2c(F)c(F)c(N3CCC4(CCN(C)C4)C3)c(F)c21 (centres undefined),1.6
2,CCn1cc(C(=O)O)c(=O)c2cc(F)c(N3CCC(N)C3)c(F)c21 (centres undefined),0.8
3,O=C(O)c1cn(C2CC2)c2c(F)c(N3CCC4(CCCN4)C3)c(F)cc2c1=O (centres undefined),0.4

# Second part, the molecule after the results:
row,MIC [µg/mL],SMILES
1,12.5,CCn1cc(C(=O)O)c(=O)c2cc(F)c(N3CCCC4(CCCNC4)C3)nc21 (centres undefined)
2,0.1,CCN1CCC2(CCN(c3c(F)cc4c(=O)c(C(=O)O)cn(C5CC5)c4c3F)C2)C1 (centres undefined)

# Tested on: Escherichia coli
# Experiment: In vivo protective dose was determined in mouse protection assay in Escherichia coli Vogel after subcutaneous administration
# Format: functional
# Conditions: sc, read-out: PD50
# Summary of the method: as §2
row,SMILES,ED50 [mg/kg]
1,CCn1cc(C(=O)O)c(=O)c2c(F)c(F)c(N3CCC4(CCN(C)C4)C3)c(F)c21 (centres undefined),12.5
2,O=C(O)c1cn(C2CC2)c2c(F)c(N3CCC4(CCCN4)C3)c(F)cc2c1=O (centres undefined),1

# Tested on: Escherichia coli
# Experiment: Evaluated for minimum concentration needed to produce linear DNA at an intensity relative to oxolinic acid at 10 mg/mL. by gyrase mediated cleavage of DNA in Escherichia coli 560.
# Format: functional
# Conditions: read-out: MIC
row,SMILES,minimum concentration for gyrase-mediated DNA cleavage [µg/mL]
1,CCn1cc(C(=O)O)c(=O)c2c(F)c(F)c(N3CCC4(CCN(C)C4)C3)c(F)c21 (centres undefined),5
2,CCn1cc(C(=O)O)c(=O)c2cc(F)c(N3CCCC4(CCCNC4)C3)nc21 (centres undefined),50
3,CCn1cc(C(=O)O)c(=O)c2cc(F)c(N3CCC(N)C3)c(F)c21 (centres undefined),1
4,CCN1CCC2(CCN(c3c(F)cc4c(=O)c(C(=O)O)cn(C5CC5)c4c3F)C2)C1 (centres undefined),0.5
5,O=C(O)c1cn(C2CC2)c2c(F)c(N3CCC4(CCCN4)C3)c(F)cc2c1=O (centres undefined),0.5
